High-throughput results (PubChem)
FLuc act counter: affects firefly luciferase, flagging false hits in luciferase stimulation screens; P08659; ATPlite luciferase biochemical, luminescence, 10 min; 0 = ATP-free wells, 1 = DMSO control; activation factor at 10 µM; 200,000 tested, under 10 active; AID 1027;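 active = luciferase activation factor, scaled between plate controls, of at least 2 with compound at 10 µM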
Target sequence (P08659 whole entry, looked up): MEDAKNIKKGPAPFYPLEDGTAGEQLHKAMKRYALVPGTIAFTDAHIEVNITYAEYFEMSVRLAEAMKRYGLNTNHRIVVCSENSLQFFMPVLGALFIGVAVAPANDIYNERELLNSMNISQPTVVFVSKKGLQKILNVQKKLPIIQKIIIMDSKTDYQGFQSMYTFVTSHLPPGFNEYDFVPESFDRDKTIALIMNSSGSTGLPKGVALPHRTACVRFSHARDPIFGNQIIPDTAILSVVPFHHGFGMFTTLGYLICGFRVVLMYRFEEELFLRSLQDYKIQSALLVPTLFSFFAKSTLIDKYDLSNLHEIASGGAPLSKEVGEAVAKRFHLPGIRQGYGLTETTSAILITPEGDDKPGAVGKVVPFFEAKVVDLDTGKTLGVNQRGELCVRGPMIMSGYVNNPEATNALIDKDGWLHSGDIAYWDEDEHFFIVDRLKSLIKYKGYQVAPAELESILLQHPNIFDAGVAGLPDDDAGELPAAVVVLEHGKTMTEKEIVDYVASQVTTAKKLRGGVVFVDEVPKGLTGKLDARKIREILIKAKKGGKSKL
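Material: luciferase plus luciferin reagent, cell-free. Medium: PBS buffer for ATP. Also added: ATP substrate, dispensed from a 10.24 µM working solution in PBS. Doses: test compounds dosed from 2 mM stocks in 100% DMSO. Incubation: 10 min post-reagent at room temperature. Technique: light output (luminescence). Read-out basis: luminescence gain marking luciferase activators.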
STAT3 blocker: inhibitors of IL-6 induced STAT3 signaling. U3A cells, IL-6 STAT3-luciferase reporter, luminescence; host cell line lacks STAT1. AID 862. 190,000 tested, 0.89% active. inhibition, % at 5.5 µM;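 active = inhibition above the mean inhibition across all screened compounds plus 3 SD, cut at about 44% in these data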
STAT1 blocker: inhibitors of IFN-gamma induced STAT1 signaling | NIH 3T3 STAT1-luciferase reporter, luminescence | inhibition, % at 5.5 µM | 200,000 tested, 0.35% active | AID 920;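 active = inhibition above a set limit, the mean inhibition across all tested compounds plus 3 SD, cut at about 34% in these data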
FLuc inhib CS: inhibits firefly luciferase, flagging false hits in luciferase inhibition screens; P08659; ATPLite firefly luciferase biochemical luminescence, 10 min; inhibition, % at 10 µM; 200,000 tested, 1.5% active; AID 1006;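 active = inhibition above about 50% when tested at 10 µM, limit read from the data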
STAT3 act: increases IL-6 driven STAT3 reporter signal; U3A cells, IL-6 STAT3-luciferase reporter, luminescence; 100% = signal with IL-6 EC80 alone; activation (% of control), % at 5.6 µM; 190,000 tested, 0.91% active;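 active = activation above the screen-wide mean of compound activation plus 3 SD, cut at about 130% in these data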
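Material: STAT3-luciferase reporter U3A cells; Probe or stimulus: IL-6 (33 ng/mL); Incubation: compound pre-incubation 1 h before IL-6, then 6 h stimulation at 37 °C; Technique: luminescence from STAT3-driven luciferase reporter; Evaluation: % activation versus median of IL-6-stimulated wells; Controls: IL-6-only high control.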
STAT1 act: activators of IFN-gamma induced STAT1 signaling | NIH 3T3 STAT1-luciferase reporter, luminescence; 100% = IFN-gamma alone, no compound | activation (% of control), % at 5.5 µM | 200,000 tested, 2.6% active;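 active = activation above the screen-wide mean activation plus 3 SD, cut at about 130% in these data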
Each line names hits and unclear results; the compound was inactive in the other large screens. A selection: hits, their analogues and other compounds. The true share with any hit is near 4.9%.

O=c1c2c3c(sc2nc2n1CCCCC2)CCCC3	STAT1 act 143
COc1ccc(N2C(=NC(C)=O)SC3CS(=O)(=O)CC32)cc1OC (stereo not given)	none
COc1ccc(CCNC(=O)CSc2nncs2)cc1	none
CCC(=O)c1cc2c(cc1NC(=O)c1ccccc1)OCCO2	none
CCOC(=O)C/C(N)=N/N(C)c1ncc(C(F)(F)F)cc1Cl	none
Cc1ccc(Nc2nc(COC(=O)C3CC3)cs2)cc1	FLuc inhib CS 53
CCCc1cc(=O)n2[nH]c(-c3ccc(Br)cc3)cc2n1	STAT1 act 143.8
CCOC(=O)c1nn(-c2ccc(C)c(C)c2)cc1O	FLuc inhib CS 50
CCCn1nnc(NC(=O)c2ccc(OC)cc2)n1	none
CCOC(=O)CNC(=O)c1c(C)nn(C)c1Cl	none
CC(C)c1nnc(NC(=O)CCC(=O)NC2CCCc3ccccc32)s1 (stereo not given)	none
Brc1c(CSc2nc3ccccc3s2)nc2ncccn12	STAT1 act 132.8
O=C1CC(c2ccccc2)Sc2ccccc2N1 (stereo not given)	STAT3 act 135
COc1ccc(-c2cc(CS(=O)(=O)c3ccccc3)on2)cc1	STAT1 act 142.4
Cc1ccc(N2CN=C(c3ccccc3)NC2=S)cc1	STAT1 act 130
COc1ccccc1C(=O)C1CCCN(C(=O)Nc2ccccc2F)C1 (stereo not given)	none
CCC(C)N(CC(=O)Nc1cccc(C)c1C)C(=O)CCl (stereo not given)	STAT3 blocker 70, STAT1 blocker 38
COc1cccc(C(=O)Nc2nc3ccccc3[nH]2)c1	STAT3 blocker 86, STAT1 blocker 44, FLuc inhib CS 91
CN1C(=O)/C(=C2\SC(N3CCCCCC3)=NC2=O)c2ccccc21	FLuc inhib CS 79.1
COc1ccc(/C(N)=N/OC(=O)CCc2ccccc2)cc1OC	none
Cc1ccc(/C=N/Nc2ccc3ccccc3n2)o1	STAT3 blocker 90, STAT1 blocker 73, FLuc inhib CS 87
CCn1cc(C(=O)OCC(=O)Nc2c(C)cccc2C)c(=O)c2ccc(C)nc21	none
Cc1sc(Cc2nc(O)cs2)nc1-c1ccccc1	none
Cc1cc(C)c(S(=O)(=O)Nc2cc(SCC(=O)O)c(O)c3ccccc23)cc1C	STAT3 act 135
O=C(Cc1ccccc1)Nc1ccc(N2CCCCC2)cc1	FLuc inhib CS 73, STAT1 act 130
O=C(N/N=C/c1c(Cl)cccc1Cl)c1n[nH]c2c1CCCC2	none
COc1cc(/C=C2\SC(=Nc3ccc(N4CCOCC4)cc3)N(C)C2=O)ccc1OC(C)C(=O)O (stereo not given)	none
O=C(N/N=C/c1ccccn1)c1cc(-c2ccc3ccccc3c2)n[nH]1	STAT1 act 148
CCNS(=O)(=O)c1ccc(CCC(=O)NCc2ccccc2)cc1	none
O=C(/C=C/Nc1ccc(Br)cc1F)c1ccco1	STAT3 blocker 96, STAT1 blocker 81, FLuc inhib CS 97
CC(C)(C)NC(=S)NNC(=O)c1ccc2ncccc2c1	STAT1 act 136.1
C=CCOc1c(Cl)cc(CNc2ccc(N(C)C)cc2)cc1OC	STAT1 act 137
Cc1scc(C(=O)N/N=C/c2ccsc2)c1C	FLuc inhib CS 84, STAT1 act 140
O=C1C2C3C=CC(C3)C2C(=O)N1c1ccc(N2CCN(c3ccccn3)CC2)c([N+](=O)[O-])c1 (stereo not given)	none
Cc1ccc(SCCC(=O)NC2CC2)cc1	none
Cc1cccc(-n2ncc3c(N4CC(C)CC(C)C4)ncnc32)c1 (stereo not given)	STAT1 act 133
Cc1ccccc1-c1nnc(-c2cccs2)o1	STAT1 act 144
Cc1cc(=O)n2[nH]c(-c3ccc(F)cc3)cc2n1	none
Cc1ccc(/C=N/NC(=O)c2ccoc2C)o1	STAT1 act 132
COc1ccccc1NC(=S)N1CCn2cccc2C1c1cccnc1 (stereo not given)	none
COCCCN=C1NN=C(c2cc(C)n(Cc3ccco3)c2C)CS1	FLuc inhib CS 70.2
Cc1cccc(C(=O)NNC(=O)c2ccco2)c1	none
COC(=O)c1ccc(CO/N=C2\CCCc3nonc32)cc1	STAT1 act 139
Cc1ccc(OCCSc2ncccn2)c(C)c1	STAT1 act 136
COc1ccc(OC(=O)c2cc3ccccc3o2)cc1	FLuc inhib CS 57.1
O=C(OCc1nc2ccccc2s1)c1cccs1	STAT3 act 151.2, STAT1 act 136.9
S=C(N/N=C/c1ccc2ncccc2c1)Nc1ccccc1	FLuc inhib CS 54.9
CN(C)S(=O)(=O)Oc1cccc(C(=O)Nc2ccc(Cl)c(Cl)c2)c1	STAT1 act 137
CC(C)c1ccc(C2NC(=O)NC3=C2CCc2ccccc23)cc1 (stereo not given)	none
CCOc1ccc(NC(=O)Nc2cc(C)ccc2F)cc1	STAT1 act 129
CCn1cnc2scc(-c3ccccc3)c2c1=O	none
COC(=O)c1ccc(NC(=O)CCN2CCCCC2)cc1	none
O=C(N/N=C/c1c[nH]c2ccccc12)c1cc(-c2ccc(-c3ccccc3)cc2)n[nH]1	FLuc inhib CS 50
Cc1cc2nc(-c3ccc(SCC(=O)Nc4nccs4)nc3)[nH]c2cc1C	none
O=C(Nc1ccc(N2CCOCC2)cc1)c1cc2ccccc2o1	STAT1 act 171
COc1cc(Cl)c(C)cc1NC(=O)c1cccc(OC)c1OC	none
Nc1ccc(C(=O)OCc2nc3cc4ccccc4cc3[nH]2)cc1	none
Cc1cnc(C(=O)Nc2nnc(C)s2)cn1	none
Cc1ccc(C(=O)O/N=C2\CCCc3ccccc32)cc1	FLuc inhib CS 93.5, STAT1 act 134.7
COC(=O)CCC/C=C1\SC[C@@H](NC(=O)c2ccccc2)C1NC(C)=O (stereo not given in full)	none
CCOc1ccc(-c2nc(-c3cccs3)c(CC(=O)O)s2)cc1OC	FLuc inhib CS 68
CN(C)c1ccc(N=Nc2ccccc2C(=O)OCC(=O)N2CCCCCC2)cc1	FLuc inhib CS 71.8
Cc1cc(NC(=O)CN2C(=O)NC3(CCCCC3C)C2=O)no1 (stereo not given)	none
Cc1nc(SCC(=O)Nc2cccnc2Cl)nc(C)c1C	none
O=C(O)COc1ccccc1/C=N/NC(=O)c1cc(-c2ccc(F)cc2)nc2ccccc12	FLuc inhib CS 58.6
Cc1ccc(C(=O)NCc2ccccc2)cc1Br	none
CCc1ccc(-c2cc(-c3n[nH]c(=S)n3CC)c3ccccc3n2)cc1	FLuc inhib CS 63.9
CN(C)S(=O)(=O)Oc1ccc(C(=O)Nc2ccc([N+](=O)[O-])cc2)cc1	none
CC(=O)c1ccc(N2CCN(C(C)C(=O)NC3CCCc4ccccc43)CC2)cc1 (stereo not given)	none
C=CCC(CC=C)(NC(=O)c1cccc(C)c1)c1ccccc1	none
N/C(=N\OC(=O)c1ccco1)c1cccc(Br)c1	FLuc inhib CS 56
